Measured values from different studies.
Compare with care: the assays were run in different laboratories.
Target: Cytochrome P450 1A2 (CYP1A2, Homo sapiens, UniProt P05177)
Effect on: enzyme activity
Action: inhibitor
Residues used in one study (P05177 1-516): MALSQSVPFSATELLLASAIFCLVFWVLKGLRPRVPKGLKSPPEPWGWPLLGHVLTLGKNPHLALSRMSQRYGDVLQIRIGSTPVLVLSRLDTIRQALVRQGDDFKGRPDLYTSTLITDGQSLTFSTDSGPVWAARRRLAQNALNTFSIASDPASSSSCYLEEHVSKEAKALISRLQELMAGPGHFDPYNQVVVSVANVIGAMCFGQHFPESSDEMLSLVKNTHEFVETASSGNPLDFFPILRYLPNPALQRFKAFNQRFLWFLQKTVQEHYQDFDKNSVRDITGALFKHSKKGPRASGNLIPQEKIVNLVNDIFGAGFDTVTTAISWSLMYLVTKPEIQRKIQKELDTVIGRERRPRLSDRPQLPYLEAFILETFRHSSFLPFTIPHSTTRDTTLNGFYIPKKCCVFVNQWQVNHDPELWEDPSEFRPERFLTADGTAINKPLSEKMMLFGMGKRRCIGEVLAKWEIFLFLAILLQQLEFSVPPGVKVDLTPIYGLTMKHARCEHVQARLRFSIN

| SMILES | technique | species | matrix | time | pH | quantity | result |
| --- | --- | --- | --- | --- | --- | --- | --- |
| COc1ccc2c(Cc3ccccc3F)c3n(c(=O)c2c1OC)CCc1cc2c(cc1-3)OCO2 | – | – | – | – | – | IC50 | > 10 µM |
| C#Cc1ccc2cc(-c3ccccc3)c(=O)oc2c1 | – | – | – | 6 min | pH 7.6 | Ki | 2.97 µM |
| CCCCCNC(=N)N/N=C/c1c[nH]c2ccc(OC)cc12 | fluorescence | – | – | – | – | IC50 | 347 µM |
| CC1=CC(=O)C(C(C)C)=CC1=O | fluorescence | – | – | – | pH 7.4 | IC50 | 557 µM |
| C#Cc1ccc2c(=O)cc(-c3ccccc3)oc2c1 | – | – | – | 6 min | pH 7.6 | Ki | 0.52 µM |
| N#Cc1ccnc(Oc2nn([C@H]3C[C@H](F)C3)c3ncnc(N)c23)c1 | – | human | liver microsomes | 10 min | – | IC50 | 20.8 µM |
| Cc1cc2c(F)c(Oc3ncnn4cc(OC[C@@H](C)O)c(C)c34)ccc2[nH]1 | fluorescence | – | – | 15 min | – | IC50 | 44.5 µM |
| C[C@H]1CN(c2n[nH]c3nc(N[C@H]4CC[C@H](NS(=O)(=O)CCC(F)(F)F)CC4)ncc23)CCO1 | – | – | – | – | – | IC50 | > 100 µM |
| NS(=O)(=O)NCCNc1nonc1C(=NO)Nc1ccc(F)c(Br)c1 | fluorescence | – | – | – | – | IC50 | > 10 µM |
| Cc1ccc2nc(-c3ccccc3)c(CNc3ccc(F)cc3)n2c1 | – | – | – | – | – | IC50 | 1.8 µM |
| COc1ccc2[nH]c([S+]([O-])Cc3ncc(C)c(OC)c3C)nc2c1 (stereo not drawn) | fluorescence | – | – | – | – | IC50 | 112 µM |
| Nc1nc(N)c2nc(CNc3cccc4ccccc34)cnc2n1 | luciferase | – | – | – | – | IC50 | 72.4 µM |
